From ChEMBL document CHEMBL1255566, “Rigid analogues of the α2-adrenergic blocker atipamezole: small changes, big consequences” (J Med Chem, 2010)

Key:
[1] = molecular target: T1, Alpha-2A adrenergic receptor (Homo sapiens) (UniProt P08913); test: Antagonist activity at human adrenergic alpha2A receptor expressed in CHO cells assessed as inhibition of adrenaline-induced [35S]GTPgammaS binding after 30 mins by scintillation counting; format: functional, cell-based
T1 sequence (whole entry): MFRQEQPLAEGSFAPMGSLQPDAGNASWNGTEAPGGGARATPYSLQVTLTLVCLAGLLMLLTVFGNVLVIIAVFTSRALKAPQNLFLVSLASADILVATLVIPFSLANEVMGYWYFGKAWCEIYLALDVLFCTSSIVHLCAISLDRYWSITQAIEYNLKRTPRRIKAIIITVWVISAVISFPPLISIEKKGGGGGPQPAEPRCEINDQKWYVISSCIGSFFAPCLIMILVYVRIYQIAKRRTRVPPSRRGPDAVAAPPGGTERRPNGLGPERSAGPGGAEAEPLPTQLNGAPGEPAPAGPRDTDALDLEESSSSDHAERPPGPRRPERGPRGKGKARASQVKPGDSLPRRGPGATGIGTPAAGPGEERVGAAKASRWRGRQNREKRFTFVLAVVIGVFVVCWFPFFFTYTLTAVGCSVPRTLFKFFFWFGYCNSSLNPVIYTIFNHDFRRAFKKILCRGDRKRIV
Outline: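 Inhibition of adrenaline-stimulated [35S]GTPγS binding in CHO cells expressing human α2A receptors. Compounds were also run alone to check for any stimulation of [35S]GTPγS binding. Antagonist potency is reported as pKB, taken as the potency that inhibits 50% of adrenaline-induced binding.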

[2] = molecular target: T2, Alpha-1B adrenergic receptor (Homo sapiens, UniProt P35368); test: Displacement of [3H]-prazosin from human adrenergic alpha-1b receptor expressed in CHO cells after 120 mins by liquid scintillation counting; format: cell-based
T2 sequence (P35368 whole entry): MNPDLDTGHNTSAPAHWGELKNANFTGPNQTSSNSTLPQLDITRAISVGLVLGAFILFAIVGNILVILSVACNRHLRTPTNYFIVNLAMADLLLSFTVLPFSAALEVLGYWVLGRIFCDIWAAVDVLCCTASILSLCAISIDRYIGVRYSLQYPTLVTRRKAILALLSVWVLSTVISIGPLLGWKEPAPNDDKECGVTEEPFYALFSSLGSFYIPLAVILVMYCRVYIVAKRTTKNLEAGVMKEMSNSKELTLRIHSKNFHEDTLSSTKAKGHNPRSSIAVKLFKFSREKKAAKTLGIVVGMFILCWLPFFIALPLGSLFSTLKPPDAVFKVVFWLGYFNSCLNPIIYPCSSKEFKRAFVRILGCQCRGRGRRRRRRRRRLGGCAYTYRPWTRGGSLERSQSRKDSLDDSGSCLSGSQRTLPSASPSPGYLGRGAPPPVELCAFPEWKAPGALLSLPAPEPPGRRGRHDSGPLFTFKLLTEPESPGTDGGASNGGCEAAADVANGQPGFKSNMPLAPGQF
Outline: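 Competition binding at human α1b receptors stably expressed in CHO cells. Affinity values are means ± SEM of at least two experiments, each in duplicate.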

[3] = molecular target: T3, Alpha-2A adrenergic receptor (Homo sapiens, UniProt P08913); test: Displacement of [3H]-RX821002 from human adrenergic alpha2A receptor expressed in rat C6 cells after 120 mins by liquid scintillation counting; format: cell-based
T3 sequence (P08913 whole entry): T1 sequence (whole entry)
Outline: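 Competition binding at human α2A receptors expressed in C6 glial cells. Affinity values are means ± SEM of at least two experiments, each in duplicate.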

[4] = molecular target: T4, Alpha-2C adrenergic receptor (Homo sapiens, UniProt P18825); test: Displacement of [3H]-RX821002 from human adrenergic Alpha-2C receptor expressed in rat C6 cells after 120 mins by liquid scintillation counting; format: cell-based
T4 sequence (P18825 whole entry): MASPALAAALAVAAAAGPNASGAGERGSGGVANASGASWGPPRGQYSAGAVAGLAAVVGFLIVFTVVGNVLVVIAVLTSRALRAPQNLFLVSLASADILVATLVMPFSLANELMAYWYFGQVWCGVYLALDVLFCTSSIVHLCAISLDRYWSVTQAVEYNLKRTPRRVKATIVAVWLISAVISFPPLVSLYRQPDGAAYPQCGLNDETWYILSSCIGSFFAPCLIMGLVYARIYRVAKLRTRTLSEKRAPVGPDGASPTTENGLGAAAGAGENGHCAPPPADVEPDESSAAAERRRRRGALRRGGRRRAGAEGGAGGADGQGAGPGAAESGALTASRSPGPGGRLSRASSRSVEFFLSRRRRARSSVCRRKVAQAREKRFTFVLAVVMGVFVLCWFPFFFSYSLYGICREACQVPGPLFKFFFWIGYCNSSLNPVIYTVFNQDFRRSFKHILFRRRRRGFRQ

[5] = molecular target: T5, Alpha-2B adrenergic receptor (Homo sapiens, UniProt P18089); test: Displacement of [3H]-RX821002 from human adrenergic alpha2B receptor expressed in rat C6 cells after 120 mins by liquid scintillation counting; format: cell-based
T5 sequence (P18089 whole entry): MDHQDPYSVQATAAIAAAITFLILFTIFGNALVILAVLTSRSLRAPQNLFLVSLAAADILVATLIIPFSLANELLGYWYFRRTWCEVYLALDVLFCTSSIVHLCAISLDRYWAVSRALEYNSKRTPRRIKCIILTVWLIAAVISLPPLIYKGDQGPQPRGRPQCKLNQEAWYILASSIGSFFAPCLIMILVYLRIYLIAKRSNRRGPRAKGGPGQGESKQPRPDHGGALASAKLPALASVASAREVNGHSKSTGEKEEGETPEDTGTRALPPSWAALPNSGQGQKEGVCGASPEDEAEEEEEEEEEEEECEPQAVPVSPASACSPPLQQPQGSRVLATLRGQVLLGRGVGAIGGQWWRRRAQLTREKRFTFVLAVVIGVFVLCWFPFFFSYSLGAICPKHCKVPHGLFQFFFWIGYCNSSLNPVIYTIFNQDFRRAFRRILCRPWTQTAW

Mus musculus [6] = test: Antihypothermic activity in po dosed NMRI mouse assessed as inhibition of guanabenz-induced hypothermia administered 35 mins before guanabenz challenge measured after 25 mins; format: functional
Outline: (§1)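 Mice got the compound by intraperitoneal injection or oral gavage before guanabenz challenge, and reversal of guanabenz-induced hypothermia was scored. Five animals were tested per dose. ED50 is the dose giving an inhibitory effect in 50% of guanabenz-treated animals, with 95% confidence limits.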

Mus musculus [7] = test: Ratio of ED50 for santihypothermic activity in po dosed NMRI mouse to ED50 for antihypothermic activity in ip dosed NMRI mouse; format: functional
Outline: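 Guanabenz-induced hypothermia in mice, five animals per dose. ED50 (the dose inhibiting hypothermia in 50% of guanabenz-treated animals) was obtained after oral gavage and after intraperitoneal injection, and the ratio po/ip was then calculated.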

Mus musculus [8] = test: Antihypothermic activity in ip dosed NMRI mouse assessed as inhibition of guanabenz-induced hypothermia administered 5 mins before guanabenz challenge measured after 25 mins; format: functional; outline: as §1
[9] = Mus musculus, NMRI, po, read-out: ED50
[10] = Mus musculus, NMRI, ip, read-out: ED50

| Structure (SMILES) | pKb [1] | Ki [2] [nM] | Ki [3] [nM] | Ki [4] [nM] | Ki [5] [nM] | ED50 (Mus musculus [6]) [mg/kg] | Ratio ED50 (Mus musculus [7]) | ED50 (Mus musculus [8]) [mg/kg] | ED50 (Mus musculus [6]; [9]) [mg/kg] | ED50 (Mus musculus [8]; [10]) [mg/kg] |
| --- | --- | --- | --- | --- | --- | --- | --- | --- | --- | --- |
| c1ccc2c(c1)[C@H]1C[C@@]1(c1c[nH]cn1)C21CC1 (stereo in doubt; (-)-10) | 7.75 |  |  |  |  |  |  |  |  |  |
| CCC1(c2cnc[nH]2)Cc2ccccc2C1 [ATIPAMEZOLE] |  | 1950 | 1.86 | 4.17 | 2.24 |  |  |  |  |  |
| c1ccc2c(c1)C[C@]1(c3c[nH]cn3)C[C@H]21 (stereo in doubt; 1) |  | 1.32 | 0.0692 | 0.178 | 0.115 | 0.12 | 4 | 0.03 |  |  |
| C[C@H]1c2ccccc2[C@H]2C[C@]21c1c[nH]cn1 (relative stereo) | 9.54 |  |  |  |  |  | 1.5 |  | 0.009 | 0.006 |
| C[C@H]1c2ccccc2[C@H]2C[C@]21c1cnc[nH]1 (relative stereo) |  | 6.17 | 0.219 | 0.537 | 0.692 |  |  |  |  |  |
| CO[C@H]1c2ccccc2[C@H]2C[C@]21c1c[nH]cn1 (relative stereo) |  | 102 | 1.74 | 5.75 | 7.76 | 0.28 | 3.1 | 0.09 |  |  |
| CC1(C)C2c3ccccc3C[C@@]21c1c[nH]cn1 (single isomer, unassigned) | 8.97 | 178 | 1.07 | 1.17 | 1.15 |  | 6.7 |  | 0.47 | 0.07 |
| c1ccc2c(c1)[C@H]1C[C@@]1(c1c[nH]cn1)C21CC1 (stereo in doubt; 10) |  | 14.8 | 0.603 | 2.69 | 3.72 |  | 3.7 | 0.06 |  |  |
| CC[C@H]1c2ccccc2[C@H]2C[C@]21c1c[nH]cn1 (relative stereo) | 8.91 | 40.7 | 0.513 | 1.26 | 1.62 |  | 1.3 |  | 0.04 | 0.03 |
| CCCO[C@H]1c2ccccc2[C@H]2C[C@]21c1c[nH]cn1 (relative stereo) | 8.16 |  |  |  |  |  | 0.4 |  | 0.12 | 0.29 |
| CO[C@@H]1c2ccccc2[C@H]2C[C@]21c1c[nH]cn1 (relative stereo) | 6.9 |  |  |  |  |  |  |  |  |  |
| CC(C)O[C@H]1c2ccccc2[C@H]2C[C@]21c1c[nH]cn1 (relative stereo) | 6.88 | 316 | 45.7 | 89.1 | 11.7 |  |  |  |  |  |
| CO[C@H]1c2ccccc2[C@H]2C[C@]21c1c[nH]cn1 (stereo in doubt; (-)-3) |  | 1780 | 55 | 195 | 145 |  |  |  |  |  |
| CC[C@H]1[C@@H]2c3ccccc3C[C@]12c1c[nH]cn1 |  | 16.6 | 0.138 | 0.17 | 0.182 |  |  |  |  |  |
